4 compounds from ChEMBL document CHEMBL3046748, “Antifeedant effects of the limonoids from Entandrophragma candolei (Meliaceae) on the gram pod borer, Helicoverpa armigera (Lepidoptera: Noctuidae)” (J Agric Food Chem, 2003) can be followed below.

The test system of assay [1] is Helicoverpa armigera. As to the kind of experiment: Antifeedant activity against third-instar larva of Helicoverpa armigera assessed as growth inhibition after 7 days by dietary assay. The assay is classed as functional, organism-based.
Assay [2] relates to Helicoverpa armigera. Nature of the assay: Antifeedant activity against pre-starved third-instar larva of Helicoverpa armigera after 6 hr by choice feeding assay. The assay is classed as functional. Put shortly:
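H. armigera from lab culture on artificial diet, 27±1 °C, 16:8 LD. Single 2–10-h-old third instar, starved 4 h, in 9-cm Petri dish. Two preweighed diet cubes with compound (25–100 ppm) alternated with two control cubes. Consumption per cube measured after 6 h. 10 replicates per concentration. Deterrence index = (C − T)/(C + T) × 100.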

The test system of assay [3] is Helicoverpa armigera. Nature of the assay: Antifeedant activity against third-instar larva of Helicoverpa armigera assessed as decrease in weight gain at 2 to 10 ug/larva applied topically measured after 7 days relative to control. The assay is classed as functional, organism-based. Put shortly:
(§1)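 Larvae were dosed topically at 2-10 µg/larva in 0.5 µL acetone on the dorsal terga, with acetone-only controls. They were then fed untreated artificial diet, and diet consumption and weight gain were compared with controls over 7 d.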

Assay [4] has as its system Helicoverpa armigera. Nature of the assay: Antifeedant activity against Helicoverpa armigera fed on compound-treated artificial diet assessed as inhibition of consumption at 100 ppm after 3 days relative to control. The assay is classed as functional. The following applies: 72 h.
For assay [5], the system named is Helicoverpa armigera. As to the kind of experiment: Antifeedant activity against pre-starved third-instar larva of Helicoverpa armigera assessed as decrease in feeding after 6 hr by choice feeding assay relative to control. The class given is functional, organism-based. Put shortly:
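Diet choice test in 9-cm Petri dishes: two preweighed cubes of diet with compound (25-100 ppm) alternated with two control cubes. A single 2- to 10-h-old third instar, pre-starved 4 h, was placed centrally. Consumption of each cube was weighed after 6 h, with 10 replicates per concentration. Deterrence index = (C − T)/(C + T) × 100.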

For assay [6], the system named is Helicoverpa armigera. As to the kind of experiment: Antifeedant activity against Helicoverpa armigera fed on compound-treated artificial diet assessed as growth inhibition at 50 to 100 ppm after 3 days relative to control. The assay is classed as functional.
Assay [7] relates to Helicoverpa armigera. Nature of the assay: Antifeedant activity against fourth-instar larva of Helicoverpa armigera fed on compound treated artificial diet assessed as efficiency of conversion of ingested food at 100 ppm after 3 days (reference value: 20.3 +/- 2.7%). The class given is functional, Instar larval stage.
Assay [8] deals with Helicoverpa armigera. As to the kind of experiment: Antifeedant activity against fourth-instar larva of Helicoverpa armigera fed on compound treated artificial diet assessed as efficiency of conversion of ingested food at 50 ppm after 3 days (reference value: 20.3 +/- 2.7%). The class given is functional, Instar larval stage.
In assay [9] the test system is Helicoverpa armigera. Nature of the assay: Antifeedant activity against neonate larva of Helicoverpa armigera assessed as growth inhibition after 7 days by dietary assay. The assay is classed as functional, organism-based. As to conditions: for EC95: Helicoverpa armigera, feed or water, 168 h. Put shortly:
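Two 24-h-old neonates were placed per cup on 1 g fresh-weight treated artificial diet. Cups were held in a tray lined with moist filter paper at 27±2 °C under 16:8 LD. Growth was taken from larval weight after 7 d as % of control, with mortality recorded. Forty larvae were used per concentration. EC50 was obtained by regression analysis.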

Assay [10] deals with Helicoverpa armigera. As to the kind of experiment: Antifeedant activity against fourth-instar larva of Helicoverpa armigera assessed as efficiency of conversion of ingested food at 5 ppm applied topically measured after 3 days (reference value: 20.3 +/- 2.7%). The assay is classed as functional, Instar larval stage.
Assay [11] deals with Helicoverpa armigera. As to the kind of experiment: Antifeedant activity against fourth-instar larva of Helicoverpa armigera assessed as efficiency of conversion of ingested food at 10 ppm applied topically measured after 3 days (reference value: 20.3 +/- 2.7%). The class given is functional, Instar larval stage.
The test system of assay [12] is Helicoverpa armigera. Nature of the assay: Antifeedant activity against fourth-instar larva of Helicoverpa armigera fed on compound treated artificial diet assessed as relative growth rate ratio per unit weight per day at 100 ppm after 3 days (reference value: 0.8 +/- 0.03). The class given is functional.
Assay [13] deals with Helicoverpa armigera. As to the kind of experiment: Antifeedant activity against fourth-instar larva of Helicoverpa armigera fed on compound treated artificial diet assessed as relative growth rate ratio per unit weight per day at 50 ppm after 3 days (reference value: 0.8 +/- 0.03). The assay is classed as functional.
In assay [14] the test system is Helicoverpa armigera. Nature of the assay: Antifeedant activity against fourth-instar larva of Helicoverpa armigera fed on compound treated artificial diet assessed as relative consumption rate ratio per unit weight per day at 50 ppm after 3 days (reference value: 3.85 +/- 0.9). The class given is functional.
The subject of assay [15] is Helicoverpa armigera. As to the kind of experiment: Antifeedant activity against third-instar larva of Helicoverpa armigera assessed as decrease in food consumption at 2 to 10 ug/larva applied topically measured after 7 days relative to control. The class given is functional, organism-based. Put shortly: as §1
Assay [16] deals with Helicoverpa armigera. Nature of the assay: Antifeedant activity against fourth-instar larva of Helicoverpa armigera assessed as relative consumption rate ratio per unit weight per day at 10 ppm applied topically measured after 3 days (reference value: 3.85 +/- 0.9). The assay is classed as functional.
Assay [17] has as its system Helicoverpa armigera. As to the kind of experiment: Antifeedant activity against fourth-instar larva of Helicoverpa armigera assessed as relative growth rate ratio per unit weight per day at 5 ppm applied topically measured after 3 days (reference value: 0.8 +/- 0.03). The class given is functional.
For assay [18], the system named is Helicoverpa armigera. Nature of the assay: Antifeedant activity against fourth-instar larva of Helicoverpa armigera assessed as relative growth rate ratio per unit weight per day at 10 ppm applied topically measured after 3 days (reference value: 0.8 +/- 0.03). The assay is classed as functional.
Assay [19] deals with Helicoverpa armigera. Nature of the assay: Antifeedant activity against fourth-instar larva of Helicoverpa armigera assessed as relative consumption rate ratio per unit weight per day at 5 ppm applied topically measured after 3 days (reference value: 3.85 +/- 0.9). The class given is functional.
Assay [20] concerns Helicoverpa armigera. Nature of the assay: Antifeedant activity against fourth-instar larva of Helicoverpa armigera fed on compound treated artificial diet assessed as relative consumption rate ratio per unit weight per day at 100 ppm after 3 days (reference value: 3.85 +/- 0.9). The class given is functional.
Assay [21] relates to Helicoverpa armigera. As to the kind of experiment: Antifeedant activity against neonate larva of Helicoverpa armigera assessed as decrease in consumption of diet after 7 days by dietary assay. The class given is functional.

Converted amounts (≈) assume the structure as drawn. The source made the active and inactive calls. The rule behind the calls is not given here. Where only a bound is given, the exact number is not on record here.

Regarding `C=C1[C@@H]([C@@]2(C)[C@@H](OC(C)=O)CC(=O)O[C@](C)(COC(C)=O)[C@@H]2C(=O)OC)[C@@H](OC=O)[C@H](OC(=O)[C@H](O)[C@H](C)CC)[C@@]2(C)[C@H](c3ccoc3)CC(=O)[C@]12O` [PRIEURIANIN], the EC50 in [1] is 92.2 ppm; in assay [9], 18.8 ppm. In assay [2], this compound showed a DI50 of 91.4 ppm. The result in [3] and in assay [15] was inactive. For the same compound, the inhibition at 100 ppm in assay [4] is 57.7%. For the same compound, the result in assay [5] was Active. For the same compound, in assay [6], the “growth inhibition (GI)” value came out at 60%. The Activity in [7] is on record as 19.8%; in [8], 20%; in assay [10] it was 22.1%; in assay [11], 21.6%. For the same compound, the EC95 in [9] was determined as 169 µg/mL (≈ 226 µM). Further, the Ratio in [12] was determined as 0.32; in assay [13], 0.41; in [14], 2.04; in [16], 3.79; in assay [17] it was 0.83; in [18] it was 0.82. Further, the Ratio is on record as 3.74 in assay [19] and 1.63 in [20].

For `C=C1[C@@H]([C@@]2(C)[C@@H](OC(C)=O)CC(=O)O[C@](C)(COC(C)=O)[C@@H]2CC(=O)OC)[C@@H](OC=O)[C@H](OC(=O)[C@H](O)[C@H](C)CC)[C@]2(C)[C@@H](c3ccoc3)C[C@H]3O[C@]132`, the EC50 in assay [1] worked out at 55.7 ppm; in assay [9], 3.2 ppm. In addition, the result in assay [3] and in [15] was inactive. In addition, in assay [4], the inhibition at 100 ppm is 69.1%. In assay [5], the result was Active. Also, the “growth inhibition (GI)” value in assay [6] was found to be 60%. Further, the Activity entry is “Dose-dependent effect” in assay [21]; 50.2% in assay [21] (record 2); 26.4% in assay [7]; 26.2% in [8]; 25.2% in [10]; 25.9% in [11]. In addition, in [9], the EC95 was 30.6 µg/mL (≈ 41 µM). The Ratio in [12] is reported as 0.28; in assay [13], 0.36; in assay [14], 1.38; in [16], 3.36; in assay [17] it was 0.88; in assay [18] it was 0.87. Also, the values for the Ratio in assay [19] and in [20] were 3.48 and 1.06, respectively.

In the case of `C=C1[C@@H]([C@@]2(C)[C@@H](OC(C)=O)CC(=O)O[C@](C)(COC(C)=O)[C@@H]2CC(=O)OC)[C@@H](OC=O)[C@H](OC(=O)[C@H](OC(C)=O)[C@H](C)CC)[C@]2(C)[C@@H](c3ccoc3)C[C@H]3O[C@]132`, the figures for the EC50 in assay [1] and in assay [9] were 45.7 ppm and 2.6 ppm, respectively. The compound also yielded a DI50 in assay [2] of 48.3 ppm. The outcome in assay [3] and in [15] was inactive. Further, in assay [4], the inhibition at 100 ppm stood at 72.8%. In [5], the outcome was Active. The “growth inhibition (GI)” value in [6] came to 60%. The Activity result is “Dose-dependent effect” in [21]; 50.2% in assay [21] (record 2); 19% in assay [7]; 20.1% in [8]; 22.1% in assay [10]; 21.3% in [11]. For the same compound, the EC95 in assay [9] is 30.8 µg/mL (≈ 39 µM). Further, the Ratio was found to be 0.2 in [12]; 0.35 in assay [13]; 1.74 in [14]; 3.78 in assay [16]; 0.85 in [17]; 0.8 in assay [18]. Besides, the Ratio in [19] is 3.74; in assay [20] it was 1.08.

Consider `C/C=C(\C)C(=O)O[C@H]1C[C@@H](OC(C)=O)[C@@]2(C(=O)OC)CO[C@H]3[C@@H](O)[C@@](C)([C@]45O[C@@]4(C)[C@@H]4C[C@H]5O[C@@H]5OC=C[C@@]54O)[C@H]4[C@]1(CO[C@]4(O)C(=O)OC)[C@@H]32` [AZADIRACHTIN A], for which the EC50 in [1] was 0.4 ppm. Also, the inhibition at 100 ppm in [4] is ≤ 76%. Further, in assay [6], the growth inhibition (GI) is ≤ 75%. Moreover, in [9], the EC50 is 0.26 ppm and the EC95 amounted to 1.46 µg/mL (≈ 2.03 µM).

A word on the inhibition: it is how much of the control response was suppressed. By EC95 is commonly meant the point of the concentration-response curve where the effect stands at 95%.
